# Compound activity as filed in PubChem BioAssay.
# TRPC4 agonist = activators of mouse TRPC4 channel, primary screen, Fluo4 calcium, HEK293 TRPC4beta/mu-opioid cells. Short transient receptor potential channel 4 (Mus musculus), Q9QUQ5. Fluo4 calcium fluorescence; hits give high values. B-score at 10 µM. actives 0.49% (n = 310,000);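 active = B-score above 5 SD of library B-scores, and initial fluorescence ratio not above library mean plus 5 SD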;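 note: positive B-score marks a calcium rise read as TRPC4 activation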
#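 Incubation: 45 min room-temperature Fluo4 loading, 110 s read / System: HEK293 cells stably co-expressing mouse TRPC4beta and mu-opioid receptor / Signal: Fluo4 fluorescence, kinetic / Control set: buffer (low) and maximal DAMGO (high) / Measure: integrated baseline-normalised fluorescence ratio, converted to per-well B score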
# TRPC4 inh = inhibitors of mouse TRPC4 channel, primary screen, Fluo4 calcium, HEK293 TRPC4beta/mu-opioid cells; Short transient receptor potential channel 4 (Mus musculus), Q9QUQ5; actives 0.39% (n = 300,000); B-score at 10 µM; DAMGO-evoked Fluo4 calcium flux; hits give low values;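 active = B-score over 3 SD under the library average, no early fluorescence shift, positive overall ratio signal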
#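 Assay system: Stable TRPC4beta/mu-opioid receptor HEK293 cells | Reagent: DAMGO in two steps, submaximal then maximal | Compound dosing: Single concentration per test compound | Signal: Fluo4 Ca2+ flux fluorescence | Evaluation: Per-well B score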
# TRPC6 act = mouse TRPC6 channel activators, primary screen, cell-based, HEK293, membrane potential dye; Short transient receptor potential channel 6 (Mus musculus), Q61143; HEK293-TRPC6 membrane potential dye fluorescence; hits give high values; B-score at 10 µM; actives 0.13% (n = 310,000); AID 2550, 2010;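 active = B-score of the integrated fluorescence ratio above library mean plus 3 SD, and starting fluorescence ratio within library mean plus 5 SD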;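 note: higher score means more depolarization so channel activation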
# TRPC4 PAM = positive allosteric modulators of TRPC4, primary screen, cell-based, mouse TRPC4beta, HEK293 mu-opioid, Fluo-4 calcium; Short transient receptor potential channel 4 (Mus musculus), Q9QUQ5; DAMGO EC20, Fluo-4 Ca2+ flux; hits give high values; B-score at 10 µM; actives 0.42% (n = 310,000); AID 2227, 2009;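 active = B-score of calcium response area above 5 SD of library B-scores, with initial fluorescence ratio within 5 SD of library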;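 note: B-score of integrated fluorescence ratio over time as area under calcium response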
# TRPC6 inhibitor = mouse TRPC6 channel inhibitors, primary screen, cell-based, HEK293, membrane potential dye. Short transient receptor potential channel 6 (Mus musculus), Q61143. ACh-evoked depolarization; hits give low values. B-score at 10 µM. actives 1.1% (n = 310,000). AID 2553, 2010;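 active = B-score under library mean minus 3 SD, initial fluorescence not abnormally high, positive integrated signal ratio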;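 note: B-score derived from integrated fluorescence ratio over the kinetic read; more negative B-score means stronger inhibition of depolarization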
# * = called active by the depositor; i = inactive; . = no result shown. Only some compounds are listed: those with a hit (about 2.3% of all), similar ones and a draw of the others.
SMILES,TRPC4 agonist,TRPC4 inh,TRPC6 act,TRPC4 PAM,TRPC6 inhibitor
Cc1cccc(Cn2c(SCCN3CCCCC3)nc3c2c(=O)[nH]c(=O)n3C)c1,i,i,i,i,-5.65*
O=C(N/N=C/c1cccc(F)c1)NC1CCCCC1,i,i,i,12*,i
CCCCN(C(=O)c1ccc2c(c1)OCCO2)c1c(N)n(CC(C)C)c(=O)[nH]c1=O,i,i,i,i,i
COc1ccc2nc(C)cc(NCc3ccc(F)cc3)c2c1,i,-6*,i,i,i
CN(Cc1ccccc1)Cc1c(O)ccc2ccccc12,i,i,i,i,i
O=C(CCc1nnc(Cc2ccc(-c3ccccc3)cc2)o1)NCCc1cccnc1,i,i,i,i,i
O=S(=O)(Nc1ccc(S(=O)(=O)Nc2ccccc2)cc1)c1ccccc1,i,i,i,11*,i
Cc1cccc(NC(=S)NC2CC3CCCC(C2)N3Cc2ccccc2)c1C (centres undefined),65*,i,i,i,i
COc1ccc(CNC2CCSc3ccccc32)cc1OC (centres undefined),i,i,i,i,i
Cc1ccc(Nc2c(-c3ccccc3)nc3cnccn23)cc1,i,i,i,i,i
COc1cccc(CNCCc2c[nH]c3ccccc23)c1OCc1ccccc1,i,i,i,i,i
CCCCC(=O)NC(=S)NNC(=O)c1ccc(Cl)cc1Cl,165*,i,i,i,i
c1ccc(-c2nc(NCc3ccco3)c3ccccc3n2)nc1,i,-6*,i,i,i
Cc1onc(-c2c(Cl)cccc2Cl)c1NC(=O)NN(C)C,i,i,i,i,i
COc1ccccc1CNC(=O)CCCNC(=O)Cn1cnc2sc(C)c(C)c2c1=O,i,i,i,i,i
CCOC(=O)Cn1c(=O)oc2cc(S(=O)(=O)N3CCC(N4CCCCC4)CC3)ccc21,i,i,i,11*,i
C=CCn1c(NC(C)c2cc(Cl)ccc2O)nc2ccccc21 (centres undefined),i,-6*,i,i,i
Cc1ccn2c(CNCCn3cccn3)c(C(=O)N3CCCCCC3)nc2c1,i,i,i,i,i
O=C(CCNC(=O)c1ccc(Br)cc1)NCc1ccccn1,i,i,i,i,i
O=C(NCCC1=CCCCC1)C1CC(=O)N(Cc2ccccc2)C1 (centres undefined),i,i,i,i,i
Nc1nc(Nc2cccc(Cl)c2)n[nH]1,i,i,i,i,i
CC(C)N(CCO)Cc1nc(C(c2ccccc2)c2ccccc2)no1,i,i,i,i,i
CN(C(=O)COC(=O)c1ccc(Br)c([N+](=O)[O-])c1)c1c(N)n(Cc2ccccc2)c(=O)[nH]c1=O,i,i,i,i,i
CN1CCN(NC(=O)c2cccc(C(F)(F)F)c2)CC1,53*,i,i,i,i
CC(C)[C@@H]1CC[C@@H](C)c2c(-c3ccccc3)n[nH]c21,i,i,i,10*,i
SMILES,TRPC4 agonist,TRPC4 inh,TRPC6 act,TRPC4 PAM,TRPC6 inhibitor
CCCCC(=O)Nc1cc(N(C)C)nc2ccccc12,i,i,i,i,i
Cc1nnc2n(Cc3ccccc3)c(=O)c3c4c(sc3n12)COC(C(C)C)C4 (centres undefined),i,i,i,11*,i
COc1cc(OC)cc(C(=O)N[C@H](C(=O)Nc2nc3ccc(S(C)(=O)=O)cc3s2)C(C)C)c1,i,i,i,i,i
O=C(N/N=C/c1ccccc1OC(F)F)NC1CCCCC1,i,i,i,i,i
CC(C)Cc1ccc(C(C)C(=O)Nc2cccnc2)cc1 (centres undefined),45*,i,i,i,i
O=C(Nc1nnc(-c2ccc(F)cc2)o1)c1cc(Cl)sc1Cl,220*,i,i,i,i
CCOC(=O)C1CCN(C(c2ccccn2)c2c(C)[nH]c3ccccc23)CC1 (centres undefined),i,i,i,i,-5.83*
CCCOc1ccc(C(=O)NC(=S)NNC(=O)c2c(-c3ccccc3)noc2C)cc1,194*,i,i,i,i
CC(=O)N(CCC(Cc1ccccc1)c1ccc2c(c1)OCO2)Cc1ccccc1F (centres undefined),i,i,i,i,i
CCCCNCC#CCOc1cc(C)ccc1C(C)C,i,i,i,i,i
Cc1cccn2c(=O)c3cc(C(N)=S)c(=N)n(CCCN4CCOCC4)c3nc12,i,i,i,i,i
COc1ccc(OC)c(N(CC(=O)N2CCOCC2)S(C)(=O)=O)c1,i,i,i,i,i
CCC(=O)N(C)CCc1cc2c(c(OC)c1/C=N/NC(=O)c1ccc(Br)cc1)OCO2,i,-7*,i,i,i
COc1cccc(C(=O)Nc2ccc3c(c2)n(C)c(=O)n3C)c1,i,i,i,i,i
CN(C)C(CNC(=S)Nc1cccc(Cl)c1)c1ccccc1 (centres undefined),220*,i,i,i,i
CCc1ccc2nc3n[nH]c(N)c3cc2c1,68*,i,i,i,i
c1ccc(CNc2nc(-c3cccs3)nc3ccccc23)nc1,i,-6*,i,i,i
Clc1ccc2[nH]c3c(c2c1)CNCC3,i,i,i,19*,i
CC(C)CN=C(NS(=O)(=O)c1ccccc1)C(Cl)(Cl)Cl,i,i,i,i,i
OCC(Cc1ccccc1)NCc1ccccc1C(F)(F)F (centres undefined),i,-6*,i,i,i
CN(Cc1ccco1)C(=O)Cn1ncc2c([nH]c3ccccc32)c1=O,i,i,i,20*,i
